Ki and IC50 data for eleven compounds are collected here from ChEMBL document CHEMBL1132657, “CoMFA study of novel phenyl ring-substituted 3alpha-(diphenylmethoxy)tropane analogues at the dopamine transporter” (J Med Chem, 1999).

Assay [1] deals with T1, Sodium-dependent dopamine transporter (Rattus norvegicus, UniProt P23977). Put plainly: Displacement of [3H]WIN-35428 binding to the dopamine transporter in rat caudate putamen tissue. It is filed as tissue-based. (Displacement assays read how much labelled ligand stays bound in the presence of the test substance.)
In assay [2] the target is T1, Sodium-dependent dopamine transporter. Put plainly: Inhibition of [3H]dopamine uptake in rat caudate putamen tissue. The assay is classed as functional, tissue-based. In a few lines:
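Rat caudate putamen chopped into 225 µm slices, in oxygenated Krebs-HEPES at 37 °C. Stopped with ice-cold buffer and filtered; accumulated label extracted in methanol/HCl and counted by scintillation. Specific uptake; IC50 by linear regression on the linear portion of the concentration–response curve.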

T1 sequence (P23977 whole entry): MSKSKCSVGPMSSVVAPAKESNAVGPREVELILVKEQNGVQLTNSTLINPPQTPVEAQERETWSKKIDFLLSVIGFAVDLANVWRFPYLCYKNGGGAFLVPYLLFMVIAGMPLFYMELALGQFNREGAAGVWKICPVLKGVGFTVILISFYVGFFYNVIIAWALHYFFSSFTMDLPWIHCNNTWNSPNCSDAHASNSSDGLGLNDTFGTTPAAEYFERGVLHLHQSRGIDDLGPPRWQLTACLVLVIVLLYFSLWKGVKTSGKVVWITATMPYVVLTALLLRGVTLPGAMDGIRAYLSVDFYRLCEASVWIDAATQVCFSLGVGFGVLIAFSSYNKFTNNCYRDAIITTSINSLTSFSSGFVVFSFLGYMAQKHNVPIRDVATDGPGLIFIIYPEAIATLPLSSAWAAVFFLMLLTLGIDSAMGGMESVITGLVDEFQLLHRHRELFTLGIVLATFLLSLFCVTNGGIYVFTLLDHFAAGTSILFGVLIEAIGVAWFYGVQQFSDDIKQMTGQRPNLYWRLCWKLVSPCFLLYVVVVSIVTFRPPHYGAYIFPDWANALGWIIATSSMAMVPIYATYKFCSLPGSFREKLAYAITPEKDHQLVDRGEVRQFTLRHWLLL

Usually Ki stands for the dissociation constant of the complex between target and ligand, obtained from inhibition or displacement. A word on the IC50: it is the concentration that inhibits the measured activity by half. The low end stands for higher potency, the high end for lower potency. The compound `CN1[C@@H]2CC[C@H]1C[C@@H](OC(c1ccccc1)c1cccc([N+](=O)[O-])c1)C2` (stereo not given in full) registered a Ki in assay [1] of 187 nM. The midpoint of inhibition in assay [2], the IC50, lay at 795 nM.
Regarding `CN1[C@@H]2CC[C@H]1C[C@@H](OC(c1ccc(F)cc1)c1cccc(C(F)(F)F)c1)C2` (stereo not given in full), the inhibition constant Ki in assay [1] turned out to be 88.1 nM. In assay [2], this compound had an IC50 of 182 nM.
As to `Cc1cccc(C(O[C@H]2C[C@H]3CC[C@@H](C2)N3C)c2ccc(F)cc2)c1` (stereo not given in full), the affinity in assay [1] corresponds to a Ki of 30.9 nM. In assay [2], this compound displayed a half-inhibitory concentration (IC50) of 108 nM.
The compound `CN1[C@@H]2CC[C@H]1C[C@@H](OC(c1ccccc1)c1cccc(Br)c1)C2` (stereo not given in full) showed a Ki in assay [1] of 27 nM. In addition, half-maximal inhibition in assay [2] (IC50) required 104 nM.
As to `CN1[C@@H]2CC[C@H]1C[C@@H](OC(c1ccc(F)cc1)c1cccc(F)c1)C2` (stereo not given in full), inhibition in assay [2] was half-maximal at 139 nM (IC50).
On to `CN1[C@@H]2CC[C@H]1C[C@@H](OC(c1ccc(F)cc1)c1cccc(Br)c1)C2` (stereo not given in full), for which the affinity in assay [1], expressed as Ki, was 38.2 nM. The same compound came in with an IC50 in assay [2] of 179 nM.
The compound `CN1[C@@H]2CC[C@H]1C[C@@H](OC(c1ccccc1)c1ccc(F)c(F)c1)C2` (stereo not given in full) returned a Ki in assay [1] of 27.9 nM. Moreover, in assay [2], the IC50 worked out at 181 nM.
With `CN1[C@@H]2CC[C@H]1C[C@@H](OC(c1ccc(F)cc1)c1ccc(Br)cc1)C2` (stereo not given in full), the Ki in assay [1] came out at 15.2 nM. Besides, 27.2 nM corresponded to half-maximal inhibition in assay [2] (IC50).
In assay [1], `Cc1cccc(C(O[C@H]2C[C@H]3CC[C@@H](C2)N3C)c2ccccc2)c1` (stereo not given in full) came in with a Ki of 78 nM. In addition, the IC50 in assay [2] amounted to 226 nM.
For the compound `CN1[C@@H]2CC[C@H]1C[C@@H](OC(c1ccccc1)c1ccccc1Cl)C2` (stereo not given in full), the IC50 in assay [2] stood at 977 nM.
For the compound `CN1[C@@H]2CC[C@H]1C[C@@H](OC(c1ccc(F)cc1)c1cccc(Cl)c1)C2` (stereo not given in full), in assay [1], the Ki worked out at 23.4 nM. This compound also yielded an IC50 in assay [2] of 123 nM.
